From ChEMBL document CHEMBL1157616, “Identification of 2-anilino-9-methoxy-5,7-dihydro-6H-pyrimido[5,4-d][1]benzazepin-6-ones as dual PLK1/VEGF-R2 kinase inhibitor chemotypes by structure-based lead generation” (J Med Chem, 2010)
pIC50: −log10 of the molar value. Active and inactive are the calls of the source. How the calls were made is not given here.

Experiments:
[1] = tested on: NCI60; assay: Antiproliferative activity against human NCI60 cells at 10 uM after 48 hrs by sulforhodamine B assay; assay type: functional, cell-based
Summary of the method: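 NCI 60-cell-line prescreen with compound given once at 10 μM. Cells grown in RPMI 1640 with 5% FBS and 2 mM L-glutamine, plated 24 h before dosing, then exposed 48 h at 37 °C. Fixed with cold TCA, stained with SRB, absorbance read at 515 nm, and percent growth taken relative to time-zero and control wells.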

[2] = target: Serine/threonine-protein kinase PLK1 (Homo sapiens, UniProt P53350); assay: Inhibition of PLK1 assessed as [33Pi] incorporation by microplate scintillation counting in presence of 1 uM ATP
Serine/threonine-protein kinase PLK1, sequence (P53350 whole entry): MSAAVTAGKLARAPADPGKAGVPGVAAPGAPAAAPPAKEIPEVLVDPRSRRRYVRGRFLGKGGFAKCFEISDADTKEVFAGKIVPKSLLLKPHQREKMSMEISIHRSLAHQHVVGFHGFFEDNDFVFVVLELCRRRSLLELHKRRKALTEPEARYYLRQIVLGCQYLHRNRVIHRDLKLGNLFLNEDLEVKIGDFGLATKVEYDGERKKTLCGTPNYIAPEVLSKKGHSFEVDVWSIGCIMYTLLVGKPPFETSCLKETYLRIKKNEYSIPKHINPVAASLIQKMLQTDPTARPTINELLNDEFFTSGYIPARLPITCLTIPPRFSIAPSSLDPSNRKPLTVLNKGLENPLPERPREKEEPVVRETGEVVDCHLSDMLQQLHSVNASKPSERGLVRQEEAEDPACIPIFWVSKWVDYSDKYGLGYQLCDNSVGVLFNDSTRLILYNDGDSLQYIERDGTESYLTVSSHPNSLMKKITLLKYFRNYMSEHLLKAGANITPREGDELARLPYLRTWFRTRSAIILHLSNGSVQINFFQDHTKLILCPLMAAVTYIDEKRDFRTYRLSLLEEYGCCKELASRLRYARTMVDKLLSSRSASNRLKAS

[3] = target: Insulin receptor (Homo sapiens, UniProt P06213); assay: Inhibition of INSR assessed as [33Pi] incorporation by microplate scintillation counting in presence of 1 uM ATP
Insulin receptor, sequence (P06213 28-758 limits assumed): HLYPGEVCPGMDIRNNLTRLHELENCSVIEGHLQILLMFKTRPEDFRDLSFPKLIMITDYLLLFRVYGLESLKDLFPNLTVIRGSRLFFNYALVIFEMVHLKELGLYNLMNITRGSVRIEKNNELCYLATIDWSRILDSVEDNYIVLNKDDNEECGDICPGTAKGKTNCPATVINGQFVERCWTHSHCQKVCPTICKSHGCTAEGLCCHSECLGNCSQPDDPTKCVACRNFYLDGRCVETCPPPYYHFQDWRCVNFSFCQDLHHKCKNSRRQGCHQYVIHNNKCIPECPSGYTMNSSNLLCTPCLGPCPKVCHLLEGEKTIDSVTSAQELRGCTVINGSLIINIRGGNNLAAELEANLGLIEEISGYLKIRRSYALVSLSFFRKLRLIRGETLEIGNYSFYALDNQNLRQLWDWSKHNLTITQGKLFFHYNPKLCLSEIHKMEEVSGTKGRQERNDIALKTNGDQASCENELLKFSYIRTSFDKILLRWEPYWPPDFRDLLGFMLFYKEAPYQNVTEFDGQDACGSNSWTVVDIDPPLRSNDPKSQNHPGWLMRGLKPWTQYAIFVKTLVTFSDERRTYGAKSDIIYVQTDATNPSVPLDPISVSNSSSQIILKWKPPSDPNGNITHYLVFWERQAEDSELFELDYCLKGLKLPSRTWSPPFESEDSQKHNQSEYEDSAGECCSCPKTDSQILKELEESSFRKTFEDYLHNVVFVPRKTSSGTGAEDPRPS
Insulin receptor, sequence (P06213 763-1382 limits assumed): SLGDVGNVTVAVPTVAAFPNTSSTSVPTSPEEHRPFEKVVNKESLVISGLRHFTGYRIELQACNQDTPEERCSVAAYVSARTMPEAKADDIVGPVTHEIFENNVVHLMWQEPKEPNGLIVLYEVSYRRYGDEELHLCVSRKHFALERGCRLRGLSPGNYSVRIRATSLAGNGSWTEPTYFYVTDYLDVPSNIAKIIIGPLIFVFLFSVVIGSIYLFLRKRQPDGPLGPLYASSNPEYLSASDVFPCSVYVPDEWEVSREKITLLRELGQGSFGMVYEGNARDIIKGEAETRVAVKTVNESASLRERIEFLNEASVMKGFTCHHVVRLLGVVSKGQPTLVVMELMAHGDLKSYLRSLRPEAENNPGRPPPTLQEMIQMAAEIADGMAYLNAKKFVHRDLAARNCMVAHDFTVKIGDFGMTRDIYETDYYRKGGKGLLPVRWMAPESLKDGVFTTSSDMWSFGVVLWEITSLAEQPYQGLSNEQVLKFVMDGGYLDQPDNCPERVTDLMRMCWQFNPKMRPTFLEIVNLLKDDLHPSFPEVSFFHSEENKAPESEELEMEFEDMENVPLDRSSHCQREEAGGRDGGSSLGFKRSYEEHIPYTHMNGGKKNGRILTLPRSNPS
Summary of the method: (§1)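 Substrates: Poly(Glu,Tyr)4:1 for VEGFR2; Poly(Glu,Tyr) or Poly(Ala,Glu,Lys,Tyr) for INS-R; RBER-CHKtide or casein for PLK1. Incubated 30 °C, 80 min, stopped with 2% H3PO4. Singlicate; activity referenced to no-enzyme and no-inhibitor controls.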

[4] = target: T1, Vascular endothelial growth factor receptor 2 (Homo sapiens, UniProt P35968); assay: Inhibition of VEGFR2 assessed as [33Pi] incorporation by microplate scintillation counting in presence of 1 uM ATP; summary of the method: as §1
T1 sequence (P35968 whole entry): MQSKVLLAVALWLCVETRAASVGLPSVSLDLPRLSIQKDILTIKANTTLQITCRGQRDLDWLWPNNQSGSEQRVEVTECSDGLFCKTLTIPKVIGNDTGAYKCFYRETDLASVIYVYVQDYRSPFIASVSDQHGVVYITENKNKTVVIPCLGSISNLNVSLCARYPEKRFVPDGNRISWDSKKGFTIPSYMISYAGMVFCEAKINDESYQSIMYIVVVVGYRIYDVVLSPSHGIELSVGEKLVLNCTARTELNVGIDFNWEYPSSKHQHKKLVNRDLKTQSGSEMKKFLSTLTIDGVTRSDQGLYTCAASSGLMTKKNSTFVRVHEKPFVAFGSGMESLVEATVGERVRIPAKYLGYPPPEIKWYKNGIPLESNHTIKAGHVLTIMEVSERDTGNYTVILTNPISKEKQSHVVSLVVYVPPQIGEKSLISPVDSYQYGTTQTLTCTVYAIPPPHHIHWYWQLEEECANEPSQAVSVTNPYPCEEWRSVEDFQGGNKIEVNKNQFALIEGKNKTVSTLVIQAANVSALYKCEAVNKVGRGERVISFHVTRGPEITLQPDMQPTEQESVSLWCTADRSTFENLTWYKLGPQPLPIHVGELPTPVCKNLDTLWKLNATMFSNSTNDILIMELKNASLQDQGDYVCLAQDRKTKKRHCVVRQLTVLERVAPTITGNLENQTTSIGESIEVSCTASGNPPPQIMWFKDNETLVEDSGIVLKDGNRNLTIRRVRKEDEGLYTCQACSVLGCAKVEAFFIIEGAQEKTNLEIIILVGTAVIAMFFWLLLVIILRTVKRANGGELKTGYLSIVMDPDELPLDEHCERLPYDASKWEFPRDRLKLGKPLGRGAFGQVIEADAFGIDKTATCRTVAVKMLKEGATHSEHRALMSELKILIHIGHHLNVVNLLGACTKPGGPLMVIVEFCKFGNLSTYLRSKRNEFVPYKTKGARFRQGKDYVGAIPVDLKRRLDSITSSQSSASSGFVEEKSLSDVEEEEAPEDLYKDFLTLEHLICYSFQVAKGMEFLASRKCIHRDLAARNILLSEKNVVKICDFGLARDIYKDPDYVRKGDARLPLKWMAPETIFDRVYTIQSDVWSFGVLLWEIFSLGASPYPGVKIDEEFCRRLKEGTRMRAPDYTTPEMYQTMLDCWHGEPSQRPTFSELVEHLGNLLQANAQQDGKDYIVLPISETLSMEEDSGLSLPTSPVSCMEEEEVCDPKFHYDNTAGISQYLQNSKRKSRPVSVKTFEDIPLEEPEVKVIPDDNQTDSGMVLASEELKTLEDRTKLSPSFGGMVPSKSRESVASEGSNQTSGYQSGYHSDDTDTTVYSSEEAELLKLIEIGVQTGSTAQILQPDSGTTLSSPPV

[5] = tested on: IGROV-1; assay: Growth inhibition of human IGROV1 cells after 48 hrs by sulforhodamine B assay; assay type: functional; details: IGROV-1, 48 h
Summary of the method: (§2)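 NCI SRB assay with five drug concentrations, top concentration 100 μM, 48 h exposure at 37 °C in RPMI 1640/5% FBS. GI50 is the concentration giving [(Ti−Tz)/(C−Tz)]×100 = 50. Values are means of two independent runs on different dates, each run in duplicate.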

[6] = tested on: UACC-257; assay: Growth inhibition of human UACC257 cells after 48 hrs by sulforhodamine B assay; assay type: functional; details: UACC-257, 48 h; summary of the method: as §2
[7] = tested on: CAKI-1; assay: Growth inhibition of human Caki1 cells after 48 hrs by sulforhodamine B assay; assay type: functional; details: CAKI-1, 48 h; summary of the method: as §2
[8] = tested on: HUVEC; assay: Inhibition of angiogenesis in HUVEC assessed as inhibition of VEGF-induced sprout growth from cellular spheroids after 24 hrs; assay type: functional, cell-based; details: Homo sapiens
Summary of the method: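 Spheroids of 500 primary HUVEC formed overnight in hanging drops, then embedded in collagen gel. Compound added with VEGF-A at 25 ng/mL final, incubated 37 °C for 24 h, then fixed in 4% paraformaldehyde. Cumulative sprout length measured by image analysis; the mean of 10 random spheroids counts as one data point. IC50 from curve fitting.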

[9] = target: T1, Vascular endothelial growth factor receptor 2; assay: Inhibition of VEGFR2 in HUE cells assessed as inhibition of VEGF-induced autophosphorylation treated for 90 mins before VEGF challenge by ELISA; assay type: cell-based

Row | SMILES | Activity [1] | pIC50 [2] | pIC50 [3] | pIC50 [4] | GI50 [5] | GI50 [6] | GI50 [7] | pIC50 [8] | pIC50 [9]
1 | COc1ccc2c(c1)NC(=O)Cc1cnc3ccnn3c1-2 | Active | < 4.00 | < 4.00 | 5.07 |  |  |  |  | 
2 | O=C1Cc2cnc(Nc3ccc(I)cc3)nc2-c2ccccc2N1 | Active | 4.82 | < 4.00 | 6.40 |  |  |  |  | 
3 | O=C1Cc2cnc(Nc3ccc(Cl)cc3)nc2-c2ccccc2N1 | Active | < 4.00 | < 4.00 | 6.72 |  |  |  |  | 
4 | COc1ccc2c(c1)NC(=O)Cc1cc3c(=O)n(C)c(=O)n(C)c3nc1-2 | Active | < 4.00 | < 4.00 | < 4.00 |  |  |  |  | 
5 | O=C1Cc2cnc(Nc3ccccc3Br)nc2-c2ccccc2N1 | Active | < 4.00 | < 4.00 | 4.24 |  |  |  |  | 
6 | Cc1ccc(Nc2ncc3c(n2)-c2ccccc2NC(=O)C3)cc1 | Active | < 4.00 | < 4.00 | 6.72 |  |  |  |  | 
7 | O=C1Cc2cnc3cc(-c4ccccc4)nn3c2-c2cnccc2N1 | Active | < 4.00 | < 4.00 | 5.70 |  |  |  |  | 
8 | O=C1Cc2cnc(Nc3ccc(O)cc3)nc2-c2ccccc2N1 | Active | < 4.00 | < 4.00 | 7.10 | 3 µM | > 100 µM | 2.6 µM |  | 
9 | Cn1c(=O)c2cc3c(nc2n(C)c1=O)-c1ccccc1NC(=O)C3 | Active | < 4.00 | < 4.00 | < 4.00 |  |  |  |  | 
10 | Cc1cc(O)ccc1Nc1ncc2c(n1)-c1ccccc1NC(=O)C2 | Active | 4.70 | < 4.00 | 5.92 |  |  |  |  | 
11 | O=C1Cc2cnc(Nc3ccccc3Cl)nc2-c2ccccc2N1 | Active | 4.14 | < 4.00 | 5.21 |  |  |  |  | 
12 | COc1ccc(Nc2ncc3c(n2)-c2ccccc2NC(=O)C3)cc1 | Active | 4.33 | 4.00 | 7.02 | 0.41 µM | 61 µM | 0.51 µM |  | 
13 | COc1ccc2c(c1)NC(=O)Cc1cnc(Nc3ccc(O)c(Cl)c3)nc1-2 | Active | 6.44 | < 4.00 | 7.96 |  |  |  | 5.92 | 6.37
14 | O=C1Cc2cnc(Nc3ccc(O)cc3)nc2-c2ncccc2N1 | Active | 4.26 | < 4.00 | 5.57 |  |  |  |  | 
15 | CCOc1ccc(Nc2ncc3c(n2)-c2cnccc2NC(=O)C3)cc1 | Active | 5.77 | < 4.00 | 7.00 | 0.4 µM | > 100 µM | 0.16 µM |  | 4.73
16 | O=C1Cc2cnc(Nc3ccc(Br)cc3)nc2-c2ccccc2N1 | Active | < 4.00 | < 4.00 | 6.54 |  |  |  |  | 
17 | O=C1Cc2c([nH]c3ccc(Br)cc23)-c2ccccc2N1 | Active |  |  |  |  |  |  |  | 
18 | O=C1Cc2cc3c(=O)[nH]c(=O)[nH]c3nc2-c2ncccc2N1 | Active | < 4.00 | < 4.00 | 4.18 |  |  |  |  | 
19 | O=C1Cc2cnc3ncnn3c2-c2ncccc2N1 | Active | < 4.00 | < 4.00 | < 4.00 |  |  |  |  | 
20 | O=C1Cc2cnc(Nc3ccc([N+](=O)[O-])cc3)nc2-c2ccccc2N1 | Active | < 4.00 | 4.66 | 6.48 |  |  |  |  | 
21 | COc1ccc2c(c1)NC(=O)Cc1cnc3ncnn3c1-2 | Active | < 4.00 | < 4.00 | < 4.00 |  |  |  |  | 
22 | O=C1Cc2cnc(Nc3ccc(O)cc3)nc2-c2cnccc2N1 | Active | 5.59 | < 4.00 | 6.89 |  |  |  |  | 
23 | O=C1Cc2cnc3cc(-c4ccccc4)nn3c2-c2ccccc2N1 | Active | < 4.00 | < 4.00 | 6.20 |  |  |  |  | 
24 | COc1ccc(Nc2ncc3c(n2)-c2ccc(OC)cc2NC(=O)C3)cc1 | Active | 6.46 | < 4.00 | 7.30 |  |  |  |  | 

Row | SMILES | Activity [1] | pIC50 [2] | pIC50 [3] | pIC50 [4] | GI50 [5] | GI50 [6] | GI50 [7] | pIC50 [8] | pIC50 [9]
25 | COc1ccc2c(c1)NC(=O)Cc1cc3c(=O)[nH]c(=O)[nH]c3nc1-2 | Active | < 4.00 | < 4.00 | < 4.00 |  |  |  |  | 
26 | CCOc1ccc(Nc2ncc3c(n2)-c2ncccc2NC(=O)C3)cc1 | Active | < 4.00 | < 4.00 | 5.70 |  |  |  |  | 
27 | COc1ccc2c(c1)NC(=O)Cc1cnc(Nc3ccc(O)cc3)nc1-2 | Active | 6.12 | < 4.00 | 7.55 |  |  |  |  | 
28 | COc1ccc(Nc2ncc3c(n2)-c2ncccc2NC(=O)C3)cc1 | Active | < 4.00 | < 4.00 | 5.82 |  |  |  |  | 
29 | Cn1c(=O)c2cc3c(nc2n(C)c1=O)-c1cnccc1NC(=O)C3 | Active | < 4.00 | < 4.00 | < 4.00 |  |  |  |  | 
30 | O=C1Cc2cnc(Nc3ccc(O)c(Cl)c3)nc2-c2ncccc2N1 | Active | < 4.00 | < 4.00 | 6.17 |  |  |  |  | 
31 | Cn1c(=O)c2cc3c(nc2n(C)c1=O)-c1ncccc1NC(=O)C3 | Active | < 4.00 | < 4.00 | < 4.00 |  |  |  |  | 
32 | O=C1Cc2cc3c(=O)[nH]c(=O)[nH]c3nc2-c2ccccc2N1 | Active | < 4.00 | < 4.00 | < 4.00 |  |  |  |  | 
33 | O=C1Cc2cnc(Nc3ccccc3O)nc2-c2ccccc2N1 | Active | 4.85 | < 4.00 | 6.28 |  |  |  |  | 
34 | COc1ccc2c(c1)NC(=O)Cc1cnc3cc(-c4ccccc4)nn3c1-2 | Active | 4.77 | 4.96 | 5.74 |  |  |  |  | 
35 | COc1ccc(Nc2ncc3c(n2)-c2cnccc2NC(=O)C3)cc1 | Active | 5.60 | < 4.00 | 6.72 |  |  |  |  | 
36 | COc1ccc(Nc2ncc3c(n2)-c2ccccc2NC(=O)C3)cc1O | Active | 5.24 | 4.62 | 7.14 | 0.25 µM | 19 µM | 0.15 µM |  | 5.62
37 | O=C1Cc2cnc3ccnn3c2-c2ccccc2N1 | Active | < 4.00 | < 4.00 | 4.92 |  |  |  |  | 
38 | O=C1Cc2cnc(Nc3cccc(O)c3)nc2-c2ncccc2N1 | Active | < 4.00 | < 4.00 | 5.59 |  |  |  |  | 
39 | O=C1Cc2cnc(Nc3cccc(O)c3)nc2-c2ccccc2N1 | Active | 4.72 | < 4.00 | 7.29 |  |  |  |  | 5.80
40 | COc1ccc2c(c1)NC(=O)Cc1cnc(Nc3cccc(O)c3)nc1-2 | Active | 6.08 | < 4.00 | 7.82 |  |  |  |  | 
41 | O=C1Cc2cnc3cc(-c4ccccc4)nn3c2-c2ncccc2N1 | Active | < 4.00 | < 4.00 | 4.80 |  |  |  |  | 
42 | COc1ccc2c(c1)NC(=O)Cc1cnc(Nc3ccc(OC)c(O)c3)nc1-2 | Active | 6.85 | < 4.00 | 7.74 |  |  |  |  | 
43 | O=C1Cc2cnc(Nc3ccc(O)c(Cl)c3)nc2-c2ccccc2N1 | Active | 5.03 | 4.08 | 7.46 |  | 39 µM | 4.7 µM |  | 5.02
44 | O=C1Cc2cnc(Nc3cccc(O)c3)nc2-c2cnccc2N1 | Active | 5.64 | < 4.00 | 6.85 |  |  |  |  | 
45 | CCOc1ccc(Nc2ncc3c(n2)-c2ccccc2NC(=O)C3)cc1 | Active | < 4.00 | < 4.00 | 6.89 | 0.38 µM | 27 µM | 0.75 µM |  | 
46 | O=C1Cc2cnc3ccnn3c2-c2ncccc2N1 | Active | < 4.00 | < 4.00 | 4.06 |  |  |  |  | 
47 | O=C1Cc2cc3c(=O)[nH]c(=O)[nH]c3nc2-c2cnccc2N1 | Active | < 4.00 | < 4.00 | < 4.00 |  |  |  |  | 
48 | O=C1Cc2cnc(Nc3ccccc3)nc2-c2ccccc2N1 | Active | < 4.00 | < 4.00 | 6.85 |  |  |  |  | 
